Among the data in BindingDB's records for doi:10.1021/jm960245f (University of Maryland, 1996) are IC50 values, retold here.

Molecules are shown by their SMILES. pIC50: −log10 of the molar value.

Experiment [1] deals with T1, Steroid 17-alpha-hydroxylase/17,20 lyase (Homo sapiens, UniProt P05093).
T1 sequence (P05093 whole entry): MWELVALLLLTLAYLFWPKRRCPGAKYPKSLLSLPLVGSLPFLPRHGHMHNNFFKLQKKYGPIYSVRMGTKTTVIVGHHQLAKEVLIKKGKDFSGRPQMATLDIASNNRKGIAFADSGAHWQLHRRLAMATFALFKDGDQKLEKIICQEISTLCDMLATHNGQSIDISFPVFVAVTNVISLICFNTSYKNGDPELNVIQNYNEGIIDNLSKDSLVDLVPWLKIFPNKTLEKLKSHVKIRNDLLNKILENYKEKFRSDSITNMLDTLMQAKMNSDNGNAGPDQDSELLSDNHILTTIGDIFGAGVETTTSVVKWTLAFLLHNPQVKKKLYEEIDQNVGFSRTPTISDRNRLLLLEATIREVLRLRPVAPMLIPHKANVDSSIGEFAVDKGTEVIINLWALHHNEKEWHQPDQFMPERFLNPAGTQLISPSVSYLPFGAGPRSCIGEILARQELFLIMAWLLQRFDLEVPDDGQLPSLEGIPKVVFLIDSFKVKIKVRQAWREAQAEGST
Briefly: Inhibition of human testicular steroid 17-alpha-hydroxylase. Put shortly:
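Human testicular microsomes (orchidectomy tissue from untreated prostatic cancer patients, ca. 90 μg protein) incubated with [7-³H]pregnenolone (400 nM) plus NADPH-generating system in pH 7.4 phosphate buffer under oxygen, 5 min, 34 °C, with four to five inhibitor concentrations. Reverse-phase HPLC with radioactivity counting; activity = conversion to 17α-hydroxypregnenolone plus DHEA. Duplicates, repeated at least once; IC50 by nonlinear regression.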

The target in experiment [2] is T1, Steroid 17-alpha-hydroxylase/17,20 lyase. Briefly: Inhibition of human testicular 17-alpha-hydroxylase. Put shortly:
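Human testicular microsomes (ca. 90 μg protein; from orchidectomy patients, stored at –70 °C, diluted in 0.1 M phosphate buffer) incubated with [7-3H]pregnenolone (400 nM) plus NADPH-generating system in phosphate buffer pH 7.4 under oxygen, 5 min, 34 °C, at four to five inhibitor concentrations. Reverse-phase HPLC with radioactivity counting; activity = conversion to 17α-hydroxypregnenolone plus DHEA. IC50 by nonlinear regression; duplicates, repeated at least once.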

In the case of `CC(N=O)C1CCC2C3CC=C4C[C@@H](O)CC[C@]4(C)C3CC[C@]12C` (stereo partly drawn) [1-((3S,10R,13S)-3-Hydroxy-10,13-dimethyl-2,3,4,7,8,9,10,11,12,13,14,15,16,17-tetradecahydro-1H-cyclopenta[a]phenanthren-17-yl)-ethanone oxime], the pIC50 (usually the IC50 on a negative log10 scale, so that one unit is a factor of ten) in experiment [1] is 6.28. `CC(N=N)[C@H]1CC[C@H]2[C@@H]3CC=C4C[C@@H](O)CC[C@]4(C)[C@H]3CC[C@]12C` (stereo partly drawn) had a negative logarithm of the IC50 (pIC50) in experiment [2] of 5.00. Same read-out and setting: then `C[C@@H](CN=O)[C@H]1CC[C@H]2[C@@H]3CCC4=CC(=O)CC[C@]4(C)[C@H]3CC[C@]12C`, with 5.22.
